Values joined by “and” are separate entries in the source; they are usually repeats but may differ in a detail not shown here. Identical values can stand only once.

1 sequence from ChEMBL document CHEMBL1124874, “Antitumor and DNA-binding properties of a group of oligomeric complexes of Pt(II) and Pt(IV)” (J Med Chem, 1990) can be followed below.

One test has as its system B16. Kind of test: Antitumor efficacy against B-16 tumor cell line, activity is expressed as […] survival time (MST) at the dose of 1.6 mg/kg. It counts as functional, organism-based. Further details: dose 1.6 mg/kg. The note with it: Mus musculus. The method, boiled down:
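Mice bearing B-16 tumor were dosed once daily on days 1–9. Read-out was median survival time in days, with T/C relative to control MST.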

For test [1], the system named is L1210. As to the kind of experiment: Antitumor efficacy against L1210 tumor cell line, activity is expressed as […] survival time (MST) at the dose of 10 mg/kg. The test is classed as functional, organism-based. Further details: dose 10 mg/kg. The note with it: Mus musculus. The method, boiled down: (§1)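 Murine L-1210 leukemia, ascitic form, with compound given on day 1 (a single ip dose on day 1 in mg/kg in one table). Activity was scored as median survival time in days, with T/C relative to untreated controls. A cisplatin positive control was run in each test.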

The test system of test [2] is L1210. Kind of test: Antitumor efficacy against L1210 tumor cell line, activity is expressed as […] survival time (MST) at the dose of 6 mg/kg. The test is classed as functional, organism-based. Further details: dose 6 mg/kg. The note with it: Mus musculus. The method in brief: as §1
Test [3] has as its system L1210. Kind of test: Antitumor efficacy against L1210 tumor cell line, activity is expressed as […] survival time (MST) at the dose of 8 mg/kg. It counts as functional, organism-based. Further details: dose 8 mg/kg. The note with it: Mus musculus. The method in brief: as §1
The test system of a further test is M5076. As to the kind of experiment: Antitumor efficacy against M5076 tumor cell line, activity is expressed as […] survival time (MST) at the dose of 4.8 mg/kg. The test is classed as functional, organism-based. The note with it: Mus musculus. Further details: dose 4.8 mg/kg. The method, boiled down:
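M5076 tumor-bearing mice were dosed on days 1 and 4. Median survival time in days was recorded and T/C calculated against control MST.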

Another test deals with M5076 (mouse). Kind of test: Antitumor efficacy against M5076 tumor cell line, activity is expressed as […] survival time (MST) at the dose of 4.8 mg/kg.

Consider CISPLATIN, for which the MST was 213 in the test with B16; 150 with L1210 [2]; 186 and 167 and 164 in the test on L1210 [3]; 166 in the test on M5076; 200 with M5076 (mouse). The Survival time as % of untreated control (T/C) with L1210 [1] was 193 (2×) and 200 (2×) and 186.
